This is an account of results in ChEMBL document CHEMBL4513216, “Probing the Open Global Health Chemical Diversity Library for Multistage-Active Starting Points for Next-Generation Antimalarials” (ACS Infect Dis, 2020).

A short description of the data set: Toxicity liver stage against HepG2, at 10uM. Format: cell-based. Also on record: test concentration 10 uM, cell line HepG2-A16-CD81EGFP. The note with it: human, HepG2-A16-CD81EGFP cells; read-out: INHIBITION
The essentials:
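Uninfected HepG2-A16-CD81EGFP cells, 3 × 10^3 per well, 1536-well, plated on prespotted compound at 10 μM final, parasite-free screening media added to match infected plates; puromycin 10 μM positive, DMSO 0.5% negative; run in parallel with 48 h PbLuc assay at 37 °C, 5% CO2; viability by CellTiter-Glo luminescence, normalized to controls.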
For the compound `Cc1cc2c(=O)n3c(nc2s1)CCN(C(=O)c1ccn(C)n1)CC3`, the cytotoxicity at 10 µM was -9.68%.

For `O=C(O)CC(NC(=O)c1ccccc1OC(F)F)c1cccs1` (centres undefined), the cytotoxicity at 10 µM is -10.8%.

`CCCC(=O)N(CCN1CCOCC1)c1nc2c(OC)ccc(C)c2s1`: the cytotoxicity at 10 µM was -5.02%.

Regarding `Cc1ncsc1CN1CC[C@H]2C(=O)N(c3ccccc3)CCO[C@H]2C1`, the cytotoxicity at 10 µM was determined as 1.26%.

With `Cc1cc(C)cc(C(=O)N2CCCC3(CCCC(=O)N3C)C2)c1` (centres undefined), the cytotoxicity at 10 µM is 5.06%.

As for `CCC(Nc1nnnn1-c1ccccc1)C(=O)Nc1nc(C)cs1` (centres undefined), the cytotoxicity at 10 µM is -23%.

Consider `CN(C)c1ccc(C(=O)NCc2cccnc2-n2cncn2)cc1F`, for which the cytotoxicity at 10 µM worked out at 2.84%.

As to `O=C(c1cccs1)N1CCN(Cc2cc(=O)c3ccccc3[nH]2)CC1`, the cytotoxicity at 10 µM was -2.93%.

On to `O=C(c1ccncc1)N1CCCC2(COCCN(c3ccccc3)C2)C1` (centres undefined), for which the cytotoxicity at 10 µM is 2.31%.

As to `CC(C)n1cnnc1CNC(=O)c1cnn(-c2ccccc2)c1`, the cytotoxicity at 10 µM was 11.9%.

On to `Cc1cc(C)c2nc(CN3CCC(CN)CC3)cc(O)c2c1`, for which the cytotoxicity at 10 µM was 2.55%.

In the case of `c1ccc(-n2nc(CNC3CCc4ncnn4C3)c3c2CCC3)cc1` (centres undefined), the cytotoxicity at 10 µM was -12.9%.

Turning to `O=C(CCc1ccc2c(c1)CCO2)Nc1nnn[nH]1`, the cytotoxicity at 10 µM was 0.301%.

Regarding `CC(C)(C)CC(=O)NS(=O)(=O)c1ccc(C#N)cc1C(F)(F)F`, the cytotoxicity at 10 µM is -12.3%.

As for `CN(C)CCCN(Cc1ccco1)Cc1ccnn1C1CCCCO1` (centres undefined), the cytotoxicity at 10 µM is -2.52%.

Consider `O=S1(=O)NC(C2CCN(Cc3ccccn3)CC2)Nc2ccccc21` (centres undefined), for which the cytotoxicity at 10 µM is -33.6%.

Regarding `CC(C)c1nn(C)c(N(C)C)c1CNCc1cccc2c1OCO2`, the cytotoxicity at 10 µM was -4.66%.

In the case of `Cc1noc(C(C)C)c1C(=O)NCC1CCN(c2ccccc2)C1` (centres undefined), the cytotoxicity at 10 µM was -11.8%.

Consider `CC(C)N1CCC(Cc2cc(-c3cc(F)ccc3C(=O)O)ncn2)C1` (centres undefined), for which the cytotoxicity at 10 µM was found to be 7.49%.

For `CC(C)(C)n1cc(C(=O)N2CCN(Cc3cccnc3)CC2)cn1`, the cytotoxicity at 10 µM is -7.51%.

For the compound `CCCC(NC(=O)c1cc(C)ccc1O)c1nnn[nH]1` (centres undefined), the cytotoxicity at 10 µM is -3.26%.

On to `COc1ccc(C(=O)N2CCCC(n3cncn3)C2)nn1` (centres undefined), for which the cytotoxicity at 10 µM was determined as 5.58%.

`O=C1CCN(C(=O)CCc2ccc(Cl)cc2Cl)CCN1`: the cytotoxicity at 10 µM is 1.88%.

`Cc1ncc(CN(C)C(=O)Nc2cccc(CN3CCOC3=O)c2)s1`: the cytotoxicity at 10 µM is -2.27%.

Regarding `Cc1nn(C)c(C)c1CC(=O)N1CCc2nnc(N(C)C)cc2C1`, the cytotoxicity at 10 µM was -7.63%.

As for `COCCN1C[C@@H]2[C@@H](OC)CCN(C(=O)c3cccc(OC)c3)[C@@H]2C1`, the cytotoxicity at 10 µM is -1.01%.

Turning to `O=C(NCCN1CCc2ccccc21)c1cc(-c2ccc(O)cc2)n[nH]1`, the cytotoxicity at 10 µM was 1.91%.

In the case of `CC(C)c1nnc2n1CCN(C(=O)Cc1csc(C(C)(C)C)n1)C2`, the cytotoxicity at 10 µM is -4.54%.

Turning to `Cc1nc(C)n(CC2CCCN2CC(=O)NCCC#N)n1` (centres undefined), the cytotoxicity at 10 µM was -2.78%.

On to `CNC(=O)[C@@H]1C[C@@H](N)CN1c1nc(N2CCCC2)nc(C)c1C`, for which the cytotoxicity at 10 µM is -7.82%.

In the case of `CCN(Cc1noc(C(C)(C)C)n1)Cc1ccc(C#N)cc1F`, the cytotoxicity at 10 µM was -4.45%.

As to `CC(C#N)CN(C)Cc1cc(Cl)cc2cccnc12` (centres undefined), the cytotoxicity at 10 µM was -48.5%.

Turning to `Cc1ccc(C(=O)NCCNS(C)(=O)=O)c(=O)[nH]1`, the cytotoxicity at 10 µM was -5.3%.

Turning to `Cc1cccc(CN2C(=O)CO[C@@H]3CN(Cc4cnn(C)c4)C[C@H]32)c1`, the cytotoxicity at 10 µM stood at 1.1%.

`CCc1noc(C2CCCCN2C(=O)c2cc(C)n(C)n2)n1` (centres undefined): the cytotoxicity at 10 µM was determined as 11.2%.

Take `COc1ccc(-c2nc(CN3CCc4c(ncn4C)C3)cs2)cc1`: the cytotoxicity at 10 µM was 3%.

With `CCc1noc(CN2CCC(NC(=O)c3ccc(C)s3)CC2)n1`, the cytotoxicity at 10 µM was -5.04%.

Turning to `COC(=O)c1ccc(N2CCC(c3ccccc3)CC2)nn1`, the cytotoxicity at 10 µM was -3.59%.

For `CCn1cc(CN2CC3CCCN3C[C@H]2C)c(C)n1` (some centres undefined), the cytotoxicity at 10 µM is 0.951%.
